Laboratory results: ChEMBL document CHEMBL4425145, “Discovery of New Anti-Schistosomal Hits by Integration of QSAR-Based Virtual Screening and High Content Screening” (J Med Chem, 2016)
Activity calls are given as the source filed them. No cut-off for these calls is given here.

Assays:
[1] = target: T1, Thioredoxin glutathione reductase (Schistosoma mansoni, UniProt Q962Y6); experiment: Inhibition of Schistosoma mansoni TGR
T1 sequence (Q962Y6 whole entry): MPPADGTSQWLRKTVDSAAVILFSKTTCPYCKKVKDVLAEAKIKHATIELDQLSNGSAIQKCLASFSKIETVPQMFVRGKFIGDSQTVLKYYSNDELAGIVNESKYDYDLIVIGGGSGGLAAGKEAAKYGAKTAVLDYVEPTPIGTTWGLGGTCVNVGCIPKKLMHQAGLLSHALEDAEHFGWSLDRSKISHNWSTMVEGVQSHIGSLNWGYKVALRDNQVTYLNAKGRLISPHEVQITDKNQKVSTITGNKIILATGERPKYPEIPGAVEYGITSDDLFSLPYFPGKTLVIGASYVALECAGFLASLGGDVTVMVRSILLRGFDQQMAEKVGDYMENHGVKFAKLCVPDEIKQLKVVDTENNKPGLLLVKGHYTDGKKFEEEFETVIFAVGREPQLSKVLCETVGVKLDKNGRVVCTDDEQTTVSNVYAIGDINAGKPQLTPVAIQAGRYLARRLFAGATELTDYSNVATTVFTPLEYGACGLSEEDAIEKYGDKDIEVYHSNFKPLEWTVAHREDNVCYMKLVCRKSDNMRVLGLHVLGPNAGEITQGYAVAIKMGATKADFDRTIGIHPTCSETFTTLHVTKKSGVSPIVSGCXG

[2] = tested on: Schistosoma mansoni; experiment: Antischistosomal activity against adult male Schistosoma mansoni BH assessed as inhibition of parasite motility up to 72 hrs by HCS microscopic analysis; format: functional, organism-based
Outline: (§1)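 Adult worms perfused from portal hepatic and mesenteric veins of Swiss mice 42–49 days after percutaneous infection with 150 ± 10 cercariae. Worms held singly in DMEM with 10% FCS and 2 mM L-glutamine overnight at 37 °C, 5% CO2. Exposed to 0.10–100 μM against 0.1% DMSO, imaged at 0, 24, 48 and 72 h. Motility from image-overlap AdjustedRandIndex; EC50 from dose-response curves.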

[3] = tested on: Schistosoma mansoni; experiment: Antischistosomal activity against Schistosoma mansoni BH schistosomula assessed as inhibition of parasite motility after 48 hrs by HCS microscopic analysis; format: functional, organism-based
Outline: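 Schistosomula obtained from cercariae by vortex tail shedding (5 min), held overnight in Medium 169 under 5% CO2 at 120 per well. Dosed at 0.31–20 μM against DMSO 0.625% for 48 h. Motility taken by automated bright-field imaging as average object displacement, adjusted to DMSO control wells. EC50 from a four-parameter logistic fit.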

[4] = tested on: Schistosoma mansoni; experiment: Antischistosomal activity against Schistosoma mansoni BH schistosomula assessed as inhibition of parasite motility at 20 uM after 48 hrs by HCS microscopic analysis; format: functional, organism-based
Outline: (§2)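 Cercariae vortexed at maximum speed for 5 min to shed tails and transform to schistosomula. Larvae resuspended in Medium 169 at 120 per well and held overnight under 5% CO2 before dosing. Exposed 48 h at 20 μM, vehicle DMSO 0.625%. Automated bright-field HCS imaging; Bayesian phenotype and motility scores adjusted to DMSO control wells on each plate.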

[5] = tested on: Schistosoma mansoni; experiment: Antischistosomal activity against Schistosoma mansoni BH schistosomula assessed as multiple vacuole appearance at 20 uM after 48 hrs by HCS microscopic analysis; format: functional, organism-based; outline: as §2
[6] = tested on: Schistosoma mansoni; experiment: Antischistosomal activity against Schistosoma mansoni BH schistosomula assessed as rounding appearance of schistosomula at 20 uM after 48 hrs by HCS microscopic analysis; format: functional, organism-based; outline: as §2
[7] = tested on: Schistosoma mansoni; experiment: Antischistosomal activity against Schistosoma mansoni BH schistosomula assessed as darkening of schistosomula at 20 uM after 48 hrs by HCS microscopic analysis; format: functional, organism-based; outline: as §2
[8] = tested on: Schistosoma mansoni; experiment: Antischistosomal activity against Schistosoma mansoni BH schistosomula assessed as morphological changes at 20 uM after 48 hrs by HCS microscopic analysis; format: functional, organism-based; outline: as §2
[9] = tested on: Schistosoma mansoni; experiment: Antischistosomal activity against adult female Schistosoma mansoni BH assessed as inhibition of parasite motility up to 72 hrs by HCS microscopic analysis; format: functional, organism-based; outline: as §1
[10] = Cytotoxicity against human WSS1 cells assessed as reduction in cell viability after 48 hrs by resazurin assay; format: cell-based
Outline: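 Human kidney WSS-1 epithelial cells grown in DMEM (4.5 g/L glucose, 10% FBS, gentamicin) and seeded at 5×10^4 cells/mL. Dosed 20 h later at 0.2–400 μM for 48 h at 37 °C, 5% CO2. Resazurin (final 0.01 mg/mL) added 4 h before the end; resorufin fluorescence read at ex 560/em 590 nm. Viability taken relative to DMSO (0.2–0.8%); CC50 from a four-parameter logistic fit.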

[11] = tested on: Schistosoma mansoni; experiment: Antischistosomal activity against adult male Schistosoma mansoni BH assessed as inhibition of parasite motility at 20 to 100 uM after 48 to 72 hrs in presence of 0.01% triton X-100 by colloidal aggregation assay; format: functional, organism-based
Outline: (§3)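 Perfused adult worms held singly in complete DMEM at 37 °C, 5% CO2. Incubated with compound at 20 and 100 μM, with or without Triton X-100 (0.01%). HCS motility measured at 48 and 72 h, and activity with detergent compared with activity without it.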

[12] = tested on: Schistosoma mansoni; experiment: Antischistosomal activity against adult female Schistosoma mansoni BH assessed as inhibition of parasite motility at 20 to 100 uM after 48 to 72 hrs in presence of 0.01% triton X-100 by colloidal aggregation assay; format: functional, organism-based; outline: as §3
[13] = tested on: Schistosoma mansoni; experiment: Antischistosomal activity against adult male Schistosoma mansoni BH assessed as inhibition of parasite motility at 20 to 100 uM after 48 to 72 hrs in absence of 0.01% triton X-100 by colloidal aggregation assay; format: functional, organism-based; outline: as §3
[14] = tested on: Schistosoma mansoni; experiment: Antischistosomal activity against adult female Schistosoma mansoni BH assessed as inhibition of parasite motility at 20 to 100 uM after 48 to 72 hrs in absence of 0.01% triton X-100 by colloidal aggregation assay; format: functional, organism-based; outline: as §3
[15] = target: T2, Papain (Carica papaya, UniProt P00784); experiment: Inhibition of papaya papain using Z-FR-AMC fluorogenic peptide substrate preincubated for 5 mins followed by substrate addition
T2 sequence (P00784 whole entry): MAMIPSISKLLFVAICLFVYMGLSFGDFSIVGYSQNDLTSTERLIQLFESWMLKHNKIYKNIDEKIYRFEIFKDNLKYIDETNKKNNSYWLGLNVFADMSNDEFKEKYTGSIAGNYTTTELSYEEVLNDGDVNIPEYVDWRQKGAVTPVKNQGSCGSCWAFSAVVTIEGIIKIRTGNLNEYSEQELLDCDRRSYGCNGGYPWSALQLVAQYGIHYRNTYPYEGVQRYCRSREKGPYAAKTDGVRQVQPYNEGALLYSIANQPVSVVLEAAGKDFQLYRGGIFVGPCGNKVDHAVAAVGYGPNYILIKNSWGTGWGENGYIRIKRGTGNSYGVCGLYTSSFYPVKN
Outline: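 Papain (5 μg/mL) in 100 mM sodium acetate, pH 3.5, at 37 °C. Pre-incubated 5 min with compound at 20 and 100 μM, then reaction started with 50 μM Z-FR-AMC fluorogenic substrate. E-64 used as positive control.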

[16] = tested on: Schistosoma mansoni; experiment: Antischistosomal activity against adult male Schistosoma mansoni BH assessed as inhibition of parasite motility after 72 hrs by HCS microscopic analysis; format: functional, organism-based
Outline: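 Adult worms perfused from portal hepatic and mesenteric veins of Swiss mice 42–49 days after percutaneous infection with 150 ± 10 cercariae; males placed singly in wells in DMEM with 10% fetal calf serum, 2 mM L-glutamine, penicillin and streptomycin; held overnight at 37 °C, 5% CO2. Exposed to 0.10–100 μM, DMSO 0.1% control. Image-based motility (overlap index) read at 72 h; EC50 from dose-response.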

Row | Structure (SMILES) | IC50 [1] [µM] | EC50 [2] [µM] | EC50 [3] [µM] | motility inhibition activity call [4] | Activity [5] | Activity [6] | Activity [7] | Activity [8] | EC50 [9] [µM] | CC50 [10] [µM] | inhibition [11] | inhibition [12] | inhibition [13] | inhibition [14] | IC50 [15] [µM] | EC50 [16] [µM]
1 | COc1ccc(C(=O)c2no[n+]([O-])c2C(=O)c2ccc(OC)cc2)cc1 | 0.1 | – | – | – | – | – | – | – | – | – | – | – | – | – | – | –
2 | O=S(=O)(Cc1ccccc1)c1nc2ccccc2s1 | – | 21.1 | 2.62 | Active | Active | Active | Active | Active | 4.91 | 28.5 | Active | Active | Active | Active | > 100 | –
3 | CC(=O)c1ccc(NCCC(=O)c2cccs2)cc1 | – | – | > 20 | Active | – | – | – | Active | – | – | – | – | – | – | – | –
4 | N#Cc1cn(-c2ccccc2)nc1-c1ccco1 | – | – | > 20 | Active | – | – | – | Active | – | – | – | – | – | – | – | –
5 | Cc1noc(/C=C/c2ccccn2)c1[N+](=O)[O-] | – | 6.43 | 3.23 | Active | Active | Active | Active | Active | 5.68 | 16.4 | Active | Active | Active | Active | > 100 | –
6 | O=C(C1CCCCC1)N1CC(=O)N2CCc3ccccc3C2C1 (stereo not drawn) [PRAZIQUANTEL] | – | – | 1.9 | – | – | – | – | – | 0.64 | > 400 | – | – | – | – | – | 0.22
7 | O=C1CC(Sc2nnc[nH]2)C(=O)N1c1ccc(I)cc1 (stereo not drawn) | – | 10.2 | > 20 | Active | – | – | – | Active | 17.9 | 133 | – | – | – | – | > 100 | –
8 | O=C(CSc1ccccn1)Nc1nonc1[N+](=O)[O-] | 7.08 | – | – | – | – | – | – | – | – | – | – | – | – | – | – | –
9 | COc1ccc(/C=C/[N+](=O)[O-])cc1OC | – | 29.8 | > 20 | Active | – | – | – | Active | 5.77 | 17.5 | Active | Active | Active | Active | > 100 | –
